For test [1], the system named is fibroblast cell line. Nature of the test: In vitro antiproliferative MTT assay, fibroblast. It counts as cell-based. The following applies: 48 h. The procedure, abridged: (§1)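 PC12 (rat pheochromocytoma) or fibroblast cells at 5000/well in DMEM with 10% heat-inactivated FBS, penicillin 100 U/mL and streptomycin 100 μg/mL, grown 24 h. At 80% confluence, test compound or docetaxel/cisplatin controls were added at 1–360 μg/mL for 48 h. MTT (5 mg/mL in PBS pH 7.4) added for 3–4 h; formazan dissolved in DMSO, read at 570 nm. Triplicate; IC50 calculated.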

Test [2] deals with PC12 cell line. Description: In vitro antiproliferative MTT assay, PC12. It counts as cell-based, rat. The note with it: 48 h. The essentials:
as §1
(Formazan colour is commonly taken as a measure of viable cells.)

Test [3] deals with PC12 cells. Description: Cellular uptake by fluorescent microscopy. It counts as cell-based, rat. The following applies: 100 μg/mL, 24 h incubation, 37 °C. The essentials:
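PC12 cells at 5 × 10^4 cells/well in DMEM with 10% FBS and antibiotics, kept at 37 °C in 5% CO2. Exposed to test compound at 37 °C for 24 h. Washed three times with cold PBS, then 3 min in sterile distilled water. Intrinsic compound fluorescence imaged without staining by fluorescence microscopy (bright field, DAPI, GFP channels), compared with untreated cells.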

Test [4] concerns formation of β-hematin. Description: In vitro β-hematin inhibition assay. It is filed as biochemical. The following applies: 200 μg/mL, 60 °C, 24 h; positive if more than 90%. The essentials:
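Heme detoxification (ITHD) assay. Hemin chloride was dissolved in DMSO and diluted to 60 μg/mL in 1 M acetate buffer pH 4.5. Tween 20 stock was 0.012 g/L; compound was dissolved in DMSO. Hemin, sample and Tween were mixed 9:9:2 in triplicate, final 200 μg/mL. Controls: hemin-free matrix blanks, DMSO negative, chloroquine phosphate positive. Incubated 60 °C, 24 h; mixed and absorbance read at 405 nm.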

The subject of test [5] is P. falciparum. The note with it: cited from earlier work.

The text below walks through data of publication PMC9075022 (Research in Pharmaceutical Sciences, 2022).

Each structure is given as a SMILES string. Values after ≈ are worked out from the molar mass of the structure shown. Read-outs that look alike come from different tables or passages of the source.

Consider `Cc1c(OCc2ccccc2)c(=O)ccn1CCCOC(=O)c1ccc(Cl)cc1Cl` [7a, 3-(3-(benzyloxy)-2-methyl-4-oxopyridin-1(4H)-yl) propyl 2,4-dichlorobenzoate], for which the “IC50 on fibroblast cell line” value in test [1] came out at 44 µg/mL (≈ 98.6 µM). For the same molecule, in test [2], the “IC50 against PC12” value is 37 µg/mL (≈ 82.9 µM). In test [3], the “cellular uptake (fluorescent emission)” value is given as “cellular uptake potential”. The “Heme inhibition (%)” value in test [4] is listed as 39%.
Take `Cc1occc(=O)c1O` [Maltol]: the “inhibition of growth of P. falciparum compared to control” value in test [5] (0.01 mM) was “about 15%”; in test [5] (0.10 mM), approximately 50%.
Take `Cc1c(OCc2ccccc2)c(=O)ccn1CCCO` [alcoholic precursor, 3-(benzyloxy) -1-(3-hydroxypropyl) -2-methylpyridin-4(1H)-one]: the “toxicity against PC12 in words” value in test [2] (1-360 μg/mL) is recorded as “didn’t display remarkable toxicity in defined concentrations”.
As to `N.N.[Cl][Pt][Cl]` [cisplatin, reference compound], the “IC50 against PC12” value in test [2] is 8 µg/mL.
